Reference: ChEMBL document CHEMBL1140003, “Bivalent ligand approach on 4-[2-(3-methoxyphenyl)ethyl]-1-(2-methoxyphenyl)piperazine: synthesis and binding affinities for 5-HT(7) and 5-HT(1A) receptors” (Bioorg Med Chem, 2007)

Experiments:
[1] = molecular target: 5-hydroxytryptamine receptor 7 (Rattus norvegicus, UniProt P32305); experiment: Displacement of [3H]LSD from rat recombinant 5HT7 receptor expressed in HEK293 cells; format: cell-based
Summary of the method: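 Membranes (30 µg) incubated 60 min at 37 °C with 2.5 nM [3H]LSD and 6–9 test concentrations in 50 mM Tris, 10 mM MgCl2, 0.5 mM EDTA, pH 7.4. Stopped by GF/A filtration (0.5% PEI pre-soak), cold-buffer washes; nonspecific binding defined by 10 µM 5-CT. Ki by nonlinear curve fit and Cheng–Prusoff; mean ± SEM of three experiments in triplicate.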

[2] = molecular target: 5-hydroxytryptamine receptor 1A (Homo sapiens) (UniProt P08908); experiment: Displacement of [3H]-8-OH-DPAT from human recombinant 5HT1A receptor expressed in HEK293 cells
Chain of 5-hydroxytryptamine receptor 1A (Homo sapiens) (P08908 whole entry, looked up): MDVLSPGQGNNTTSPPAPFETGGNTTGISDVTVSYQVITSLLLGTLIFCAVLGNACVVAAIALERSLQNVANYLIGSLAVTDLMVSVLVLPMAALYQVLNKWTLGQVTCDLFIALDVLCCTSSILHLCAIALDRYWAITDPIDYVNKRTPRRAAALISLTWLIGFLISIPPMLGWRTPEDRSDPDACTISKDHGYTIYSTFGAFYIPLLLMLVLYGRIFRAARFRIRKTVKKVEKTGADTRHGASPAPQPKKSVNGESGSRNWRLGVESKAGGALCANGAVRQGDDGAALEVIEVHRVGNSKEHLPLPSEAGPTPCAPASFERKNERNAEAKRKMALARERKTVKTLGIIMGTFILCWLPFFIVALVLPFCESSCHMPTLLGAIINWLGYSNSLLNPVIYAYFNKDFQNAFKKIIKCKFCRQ

Chain of 5-hydroxytryptamine receptor 7 (P32305 whole entry): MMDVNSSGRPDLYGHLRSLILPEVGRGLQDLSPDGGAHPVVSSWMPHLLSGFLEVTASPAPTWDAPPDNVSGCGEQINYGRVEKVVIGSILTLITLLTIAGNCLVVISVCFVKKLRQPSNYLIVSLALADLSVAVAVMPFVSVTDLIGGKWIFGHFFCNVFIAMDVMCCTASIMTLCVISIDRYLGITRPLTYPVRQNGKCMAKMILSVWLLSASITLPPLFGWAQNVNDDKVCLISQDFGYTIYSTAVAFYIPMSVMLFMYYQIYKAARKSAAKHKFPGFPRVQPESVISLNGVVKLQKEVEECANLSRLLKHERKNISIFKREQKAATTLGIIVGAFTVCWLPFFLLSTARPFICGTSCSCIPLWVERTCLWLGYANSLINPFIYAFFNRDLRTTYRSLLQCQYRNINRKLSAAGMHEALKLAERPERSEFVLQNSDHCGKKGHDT

Row | Ki [1] [nM] | Ki [2] [nM] | Compound
1 | 25 | 5.6 | COc1ccccc1N1CCN(CCc2cccc(OCCCOc3cccc(CCN4CCN(c5ccccc5OC)CC4)c3)c2)CC1
2 | 41.1 | 2.2 | COc1ccccc1N1CCN(CCc2cccc(OCCOc3cccc(CCN4CCN(c5ccccc5OC)CC4)c3)c2)CC1
3 | 573 | 4.8 | COc1ccccc1N1CCN(CCc2cccc(OCCCCCCCCOc3cccc(CCN4CCN(c5ccccc5OC)CC4)c3)c2)CC1
4 | 28.5 | 0.9 | COc1ccccc1N1CCN(CCc2cccc(OCCCCOc3cccc(CCN4CCN(c5ccccc5OC)CC4)c3)c2)CC1
5 | 258 | 28.3 | COc1ccccc1N1CCN(CCc2cccc(OCCCCCCCCCCOc3cccc(CCN4CCN(c5ccccc5OC)CC4)c3)c2)CC1
6 | – | 253 | COc1ccccc1N1CCN(CCc2cccc(OCCCCCCCCCCCCOc3cccc(CCN4CCN(c5ccccc5OC)CC4)c3)c2)CC1
7 | 37 | 0.62 | COc1ccccc1N1CCN(CCc2cccc(OCCOCCOc3cccc(CCN4CCN(c5ccccc5OC)CC4)c3)c2)CC1
8 | 120 | 1.74 | COc1ccccc1N1CCN(CCc2cccc(OCCCCCOc3cccc(CCN4CCN(c5ccccc5OC)CC4)c3)c2)CC1
9 | 43 | 2.74 | COc1ccccc1N1CCN(CCc2cccc(OC(=O)COCC(=O)Oc3cccc(CCN4CCN(c5ccccc5OC)CC4)c3)c2)CC1
10 | 42.6 | 1.6 | COc1ccccc1N1CCN(CCc2cccc(OCCCCCCOc3cccc(CCN4CCN(c5ccccc5OC)CC4)c3)c2)CC1
